In publication PMC6220780 (Clinical Pharmacology in Drug Development, 2018):
Like-named read-outs stand apart in the source and are kept apart here. Marks after values point to notes of the source that are not given here.

Experiments:
[1] = type: in vivo, human
Outline: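 Samples were assayed by validated HPLC-MS/MS (solid-phase extraction, deuterated internal standard, negative-ion MRM; LLOQ 0.05 ng/mL). Parameters came from noncompartmental analysis. Group effects were assessed by ANOVA as geometric mean ratios to the normal-function group with 90% CIs.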

SGLT2 = settings: cited from earlier work
[2] = tested on: Japanese patients with type 2 diabetes mellitus; experiment: Plasma glucose; type: in vivo, human; settings: for FPG change from baseline / FPG postdose: single 5-mg oral dose, mean ± SD; for changes in plasma glucose AUC0-4 from baseline: single 5-mg dose
Outline: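 Hospitalized patients received a single oral dose before breakfast on day 3. Plasma glucose was sampled predose and at 0.5, 1, 2, 4, 6, 8, 12 and 24 h and measured by autoanalyzer. AUC was calculated by the linear trapezoidal rule, with change from the day before dosing estimated per patient. Change in AUC0-4 was analyzed by 1-sample t test.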

[3] = tested on: Japanese patients with type 2 diabetes mellitus; experiment: Safety: adverse events after a single 5-mg dose; type: in vivo, human
Outline: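 Adverse events were recorded by type and incidence from monitoring of clinical laboratory tests, body weight, vital signs and electrocardiograms. Monitoring covered a 6-day hospital stay with a single oral dose on day 3, plus a follow-up visit 3–5 days after discharge.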

[4] = Urinary excretion of luseogliflozin and metabolites up to 72 hours; type: in vivo, human; settings: single 5-mg dose of luseogliflozin
Outline: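 24-h urine was collected before dosing and over 0–24, 24–48 and 48–72 h after a single oral dose. Parent compound and metabolites were quantified by validated LC-MS/MS after solid-phase extraction with deuterated internal standards (parent LLOQ 0.1 ng/mL). Excretion rates were estimated from the urine concentrations.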

[5] = tested on: Japanese patients with type 2 diabetes mellitus; experiment: 24-hour urinary glucose excretion; type: in vivo, human; settings: single 5-mg oral dose, mean ± SD
Outline: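 Patients were hospitalized for 6 days and 5 nights on a stable diet, with no other antidiabetic drugs. A single oral dose of the test compound was given before breakfast on day 3. Glucose was measured by autoanalyzer in 24-h pooled urine collected before and after dosing.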

Q: Which “ratio of the geometric mean (90%CI) of Cmax to the Cmax of G1” value (from here on “ratio … (90%CI) of Cmax to the Cmax of G1”) ([1]; G2 versus G1) does the source give for `CCOc1ccc(Cc2cc([C@@H]3S[C@H](CO)[C@@H](O)[C@H](O)[C@H]3O)c(OC)cc2C)cc1` [luseogliflozin, (1S)‐1,5‐anhydro‐1‐[5‐(4‐ethoxybenzyl)‐2‐methoxy‐4‐methylphenyl]‐1‐thio‐D‐glucitol] here?
A: 0.922 (0.756–1.13)

Q: And the “ratio of the geometric mean of AUCinf (90%CI) to that of G1” value (“ratio … (90%CI) to that of G1” for short) ([1]; G2 versus G1)?
A: 1.05 (0.900–1.21)

Q: What about the “ratio … (90%CI) of Cmax to the Cmax of G1” value ([1]; G3a versus G1) of the same compound?
A: 0.939 (0.720–1.22)

Q: And the “ratio … (90%CI) to that of G1” value ([1]; G3a versus G1)?
A: 1.05 (0.842–1.32)

Q: And the “ratio … (90%CI) of Cmax to the Cmax of G1” value ([1]; G3b versus G1)?
A: 0.781 (0.607–1.01)

Q: What about the “ratio … (90%CI) to that of G1” value ([1]; G3b versus G1) of the same compound?
A: 1.04 (0.879–1.23)

Q: What about the “plasma concentration 72 hours after administration as fraction of the Cmax” value ([1]; G4, single 5-mg dose of luseogliflozin) of the same compound?
A: approximately one‐fiftieth

Q: And the “ratio … (90%CI) of Cmax to the Cmax of G1” value ([1]; G4 versus G1)?
A: 0.724 (0.525–0.999)

Q: What about the “ratio … (90%CI) to that of G1” value ([1]; G4 versus G1) of the same compound?
A: 1.21 (0.947–1.53)

Q: And the concentration at 72 h ([1]; human, plasma, oral, 5 mg)?
A: 1.28 to 3.15 ng/mL

Q: What about the “selectivity for SGLT2 over SGLT1” value (SGLT2; SGLT2 versus SGLT1) of the same compound?
A: 1770 fold

Q: And the IC50 (SGLT2; read-out: half-maximal inhibitory concentration (IC50) for SGLT2)?
A: 2.26 nM

Q: What about the “FPG change from baseline” value ([2]; G1, eGFR ≥90, n = 11) of the same compound?
A: -27.4 ± 23.5 mg/dL

Q: And the FPG postdose ([2]; G1, eGFR ≥90, n = 11)?
A: 139.7 ± 25.2 mg/dL

Q: What about the “changes in plasma glucose AUC0-4 from baseline” value (shortened to “changes … from baseline”) ([2]; G1, P < .05) of the same compound?
A: −135 mg⋅h/dL

Q: And the “FPG change from baseline” value ([2]; G2, eGFR 60–89, n = 17)?
A: -15.1 ± 13.6 mg/dL

Q: What about the FPG postdose ([2]; G2, eGFR 60–89, n = 17) of the same compound?
A: 136.4 ± 37.0 mg/dL

Q: And the “changes … from baseline” value ([2]; G2, P < .05)?
A: −104 mg⋅h/dL

Q: And the “FPG change from baseline” value ([2]; G3a, eGFR 45–59, n = 9)?
A: −11.3 ± 13.5 ^b mg/dL

Q: What about the FPG postdose ([2]; G3a, eGFR 45–59, n = 9) of the same compound?
A: 140.1 ± 26.6 ^b mg/dL

Q: What about the “changes … from baseline” value ([2]; G3a, P < .05) of the same compound?
A: −108 mg⋅h/dL

Q: And the “FPG change from baseline” value ([2]; G3b, eGFR 30–44, n = 12)?
A: −4.8 ± 11.8 ^c mg/dL

Q: What about the FPG postdose ([2]; G3b, eGFR 30–44, n = 12) of the same compound?
A: 135.7 ± 24.3 ^c mg/dL

Q: What about the “changes … from baseline” value ([2]; G3b) of the same compound?
A: −30.2 mg⋅h/dL

Q: What about the “FPG change from baseline” value ([2]; G4, eGFR <30, n = 6) of the same compound?
A: 2.2 ± 7.9 mg/dL

Q: And the FPG postdose ([2]; G4, eGFR <30, n = 6)?
A: 125.8 ± 21.1 mg/dL

Q: What about the “changes … from baseline” value ([2]; G4) of the same compound?
A: −32.6 mg⋅h/dL

Q: What about the “difference in plasma glucose AUC0-4 from G1 (90%CI)” value (shortened to “difference … (90%CI)”) ([2]; between G1 and G2) of the same compound?
A: 32.3 (−22.8–87.5)

Q: What about the “difference … (90%CI)” value ([2]; between G1 and G3a) of the same compound?
A: 26.7 (−38.6 to 91.9)

Q: And the “difference … (90%CI)” value ([2]; between G1 and G3b)?
A: 92.2 (21.9–163)

Q: And the “difference … (90%CI)” value ([2]; between G1 and G4)?
A: 72.6 (−1.29 to 146)

Q: And the “AEs judged as moderate: increased blood glucose, patients” value ([3]; 57 patients)?
A: 2

Q: What about the “AEs judged as moderate: syncope, patients” value ([3]; 57 patients) of the same compound?
A: 1

Q: What about the “number of AEs in the total study population” value ([3]; 57 patients, all of mild to moderate severity) of the same compound?
A: 12

Q: And the “Adverse event: Rash (Skin and subcutaneous tissue disorders)” value ([3]; G1 (n = 11))?
A: 1

Q: What about the “All adverse events: number of patients” value ([3]; G1 (n = 11)) of the same compound?
A: 1

Q: What about the “Adverse event: Blood glucose increased (Investigations)” value ([3]; G2 (n = 17)) of the same compound?
A: 1

Q: And the “Adverse event: Bundle branch block, right (Cardiac disorders)” value ([3]; G2 (n = 17))?
A: 1

Q: And the “All adverse events: number of patients” value ([3]; G2 (n = 17))?
A: 2

Q: What about the “All adverse events: number of events” value ([3]; G3a (n = 10)) of the same compound?
A: 2

Q: What about the “All adverse events: number of patients” value ([3]; G3a (n = 10)) of the same compound?
A: 2

Q: What about the “Adverse event: Blood glucose increased (Investigations)” value ([3]; G3b (n = 13)) of the same compound?
A: 1

Q: What about the “Adverse event: Dizziness (Nervous system disorders)” value ([3]; G3b (n = 13)) of the same compound?
A: 1

Q: What about the “Adverse event: Syncope (Nervous system disorders)” value ([3]; G3b (n = 13)) of the same compound?
A: 1

Q: And the “All adverse events: number of patients” value ([3]; G3b (n = 13))?
A: 3

Q: What about the “All adverse events: number of patients” value ([3]; G4 (n = 6)) of the same compound?
A: 0

Q: And the “deaths or serious AEs” value ([3]; any group)?
A: no deaths or serious AEs were observed

Q: And the “AEs judged to be related to luseogliflozin administration” value ([3]; both judged to be mild)?
A: rash in the G1 group and dizziness in the G3b group

Q: And the “changes in laboratory parameters or vital signs” value ([3]; during the study, data not shown)?
A: no clinically relevant changes

Q: And the “number of patients with AEs in the total study population” value ([3]; of the 57 patients)?
A: 8

Q: And the “excreted in urine up to 72 hours after administration” value (“excreted in urine up to 72 hours” below) ([4]; G1)?
A: 4.68%

Q: And the “excreted in urine up to 72 hours” value ([4]; G2)?
A: 4.15%

Q: And the “excreted in urine up to 72 hours” value ([4]; G3a)?
A: 3.25%

Q: What about the “excreted in urine up to 72 hours” value ([4]; G3b) of the same compound?
A: 2.90%

Q: And the “excreted in urine up to 72 hours” value ([4]; G4)?
A: 2.15%

Q: And the “UGE0-24 change from baseline” value ([5]; G1, eGFR ≥90, n = 11)?
A: 88.3 ± 36.9 g/day

Q: What about the UGE0-24 postdose ([5]; G1, eGFR ≥90, n = 11) of the same compound?
A: 111 ± 36.0 g/day

Q: And the “UGE0-24 change from baseline” value ([5]; G2, eGFR 60–89, n = 17)?
A: 69.7 ± 19.1 g/day

Q: And the UGE0-24 postdose ([5]; G2, eGFR 60–89, n = 17)?
A: 82.6 ± 23.8 g/day

Q: What about the “UGE0-24 change from baseline” value ([5]; G3a, eGFR 45–59, n = 9) of the same compound?
A: 57.3 ± 14.9 g/day

Q: What about the UGE0-24 postdose ([5]; G3a, eGFR 45–59, n = 9) of the same compound?
A: 64.4 ± 24.4 ^b g/day

Q: And the “UGE0-24 change from baseline” value ([5]; G3a, eGFR 45–59, n = 9, listed as Luseogliflozin)?
A: 57.3 ± 14.9 ^b g/day

Q: And the “UGE0-24 change from baseline” value ([5]; G3b, eGFR 30–44, n = 12)?
A: 35.3 ± 10.8 g/day

Q: What about the UGE0-24 postdose ([5]; G3b, eGFR 30–44, n = 12) of the same compound?
A: 39.4 ± 12.9 ^c g/day

Q: What about the “UGE0-24 change from baseline” value ([5]; G3b, eGFR 30–44, n = 12, listed as Luseogliflozin) of the same compound?
A: 35.3 ± 10.8 ^c g/day

Q: What about the “UGE0-24 change from baseline” value ([5]; G4, eGFR <30, n = 6) of the same compound?
A: 21.8 ± 7.10 g/day

Q: What about the UGE0-24 postdose ([5]; G4, eGFR <30, n = 6) of the same compound?
A: 23.7 ± 8.83 g/day
